Each block holds one molecule with its values, some of them ahead of it. The source made the active and inactive calls. The calls are words filed in the database; no cut-off is given here.
Experiments:
[1] = molecular target: T1, Glucocorticoid receptor (Rattus norvegicus) (UniProt P06536); assay: (§1) In vivo glucocorticoid profile, depression of body weight gain without altered food consumption in rat at 25 mg/kg peroral dose; assay type: functional, organism-based; parameters: dose 25 mg/kg
T1 sequence (whole entry): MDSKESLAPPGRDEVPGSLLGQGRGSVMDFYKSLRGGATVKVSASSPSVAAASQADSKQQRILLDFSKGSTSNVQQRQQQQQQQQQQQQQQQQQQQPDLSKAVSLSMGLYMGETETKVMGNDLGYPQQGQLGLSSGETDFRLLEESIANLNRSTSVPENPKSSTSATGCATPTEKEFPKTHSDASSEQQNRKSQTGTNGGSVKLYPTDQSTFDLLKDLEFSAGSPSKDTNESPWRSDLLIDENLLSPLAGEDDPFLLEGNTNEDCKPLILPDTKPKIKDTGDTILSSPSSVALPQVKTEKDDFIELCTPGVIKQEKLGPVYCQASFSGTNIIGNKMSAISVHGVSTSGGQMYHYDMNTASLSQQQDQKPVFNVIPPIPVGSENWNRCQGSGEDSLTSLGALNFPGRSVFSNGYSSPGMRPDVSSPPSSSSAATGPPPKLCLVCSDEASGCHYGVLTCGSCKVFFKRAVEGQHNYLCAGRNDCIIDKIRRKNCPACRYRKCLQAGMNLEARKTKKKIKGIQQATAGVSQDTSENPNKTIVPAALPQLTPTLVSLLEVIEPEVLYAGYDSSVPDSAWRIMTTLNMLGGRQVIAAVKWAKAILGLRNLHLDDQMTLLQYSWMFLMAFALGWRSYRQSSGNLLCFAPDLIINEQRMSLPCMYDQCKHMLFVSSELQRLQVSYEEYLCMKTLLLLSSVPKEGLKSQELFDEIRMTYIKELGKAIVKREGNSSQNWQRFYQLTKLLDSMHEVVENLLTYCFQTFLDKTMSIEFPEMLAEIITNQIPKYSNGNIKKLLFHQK
Method in brief: (§2)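 Two-week oral glucocorticoid profile in rats. Thymus weight, adrenal weight and body weight gain are each expressed as % change from control.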

[2] = molecular target: T1, Glucocorticoid receptor (Rattus norvegicus); assay: (§3) In vivo glucocorticoid profile, depression of body weight gain without altered food consumption in rat at 5 mg/kg peroral dose; assay type: functional, organism-based; parameters: dose 5 mg/kg; method in brief: as §2
[3] = molecular target: T1, Glucocorticoid receptor (Rattus norvegicus); assay: (§4) In vivo glucocorticoid profile, depression of adrenal weight in rat at 25 mg/kg peroral dose; assay type: functional, organism-based; parameters: dose 25 mg/kg
Method in brief: (§5)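 Two-week oral dosing test in rats. At the end, thymus weight, adrenal weight and body weight gain are recorded and expressed as % change from control.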

[4] = molecular target: T1, Glucocorticoid receptor (Rattus norvegicus); assay: (§6) In vivo glucocorticoid profile, depression of thymus weight in rat at 25 mg/kg peroral dose; assay type: functional, organism-based; parameters: dose 25 mg/kg; method in brief: as §5
[5] = molecular target: T1, Glucocorticoid receptor (Rattus norvegicus); assay: In vivo glucocorticoid profile, depression of thymus weight in rat at 5 mg/kg peroral dose; assay type: functional, organism-based; parameters: dose 5 mg/kg; method in brief: as §2
[6] = molecular target: T1, Glucocorticoid receptor (Rattus norvegicus); assay: In vivo antiinflammatory activity in the rat, alpha-tocopherol filled pouch peroral dose; IA = inactive; assay type: functional, organism-based
Method in brief: (§7)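 Rats receive an air-filled pouch injected with 0.5 mL DL-α-tocopherol. Oral doses are given daily for 7 days, starting on the day of pouch formation, as suspensions in 1% gum tragacanth. ED50 is in mg/kg po.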

[7] = molecular target: T1, Glucocorticoid receptor (Rattus norvegicus); assay: In vivo glucocorticoid profile, depression of adrenal weight in rat at 5 mg/kg peroral dose; assay type: functional, organism-based; parameters: dose 5 mg/kg; method in brief: as §2
[8] = molecular target: T1, Glucocorticoid receptor (Rattus norvegicus); assay: Relative binding affinity (RBA) for glucocorticoid receptor from rat liver cytosol by displacement of [3H]-RU-28,362
Method in brief: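 Competitive binding to glucocorticoid receptor in liver cytosol from adrenalectomized rats, with [3H]RU28362 as ligand. RBA is derived from the concentrations of dexamethasone and of competitor giving 50% binding inhibition. A value of zero means binding was too low to measure.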

[9] = molecular target: T1, Glucocorticoid receptor (Rattus norvegicus); assay: In vivo anti-inflammatory activity in the rat, alpha-tocopherol filled pouch peroral dose; assay type: functional, organism-based; method in brief: as §7
[10] = molecular target: T1, Glucocorticoid receptor (Rattus norvegicus); assay: In vivo glucocorticoid profile, depression of adrenal weight in rat at 1 mg/kg peroral dose; assay type: functional, organism-based; parameters: dose 1 mg/kg; method in brief: as §2
[11] = molecular target: T1, Glucocorticoid receptor (Rattus norvegicus); assay: as §1; assay type: functional, organism-based; parameters: dose 25 mg/kg; method in brief: as §5; remark: listed apart in the source
[12] = molecular target: T1, Glucocorticoid receptor (Rattus norvegicus); assay: as §3; assay type: functional, organism-based; parameters: dose 5 mg/kg; method in brief: as §5; remark: listed apart in the source
[13] = molecular target: T1, Glucocorticoid receptor (Rattus norvegicus); assay: In vivo glucocorticoid profile, depression of body weight gain without altered food consumption in rat at 1 mg/kg peroral dose; assay type: functional, organism-based; parameters: dose 1 mg/kg; method in brief: as §5
[14] = molecular target: T1, Glucocorticoid receptor (Rattus norvegicus); assay: In vivo glucocorticoid profile, depression of thymus weight in rat at 1 mg/kg peroral dose; assay type: functional, organism-based; parameters: dose 1 mg/kg; method in brief: as §2
[15] = molecular target: T1, Glucocorticoid receptor (Rattus norvegicus); assay: In vivo glucocorticoid profile, depression of adrenal weight in rat at 50 mg/kg peroral dose; assay type: functional, organism-based; parameters: dose 50 mg/kg; method in brief: as §2
[16] = molecular target: T1, Glucocorticoid receptor (Rattus norvegicus); assay: In vivo glucocorticoid profile, depression of thymus weight in rat at 50 mg/kg peroral dose; assay type: functional, organism-based; parameters: dose 50 mg/kg; method in brief: as §2
[17] = molecular target: T1, Glucocorticoid receptor (Rattus norvegicus); assay: In vivo antiinflammatory activity in the rat, alpha-tocopherol filled pouch 25 mg/kg peroral dose; IA = inactive; assay type: functional, organism-based; parameters: dose 25 mg/kg; method in brief: as §7
[18] = molecular target: T1, Glucocorticoid receptor (Rattus norvegicus); assay: In vivo glucocorticoid profile, depression of body weight gain without altered food consumption in rat at 50 mg/kg peroral dose; assay type: functional, organism-based; parameters: dose 50 mg/kg; method in brief: as §2
[19] = molecular target: T1, Glucocorticoid receptor (Rattus norvegicus); assay: In vivo glucocorticoid profile, depression of body weight gain without altered food consumption in rat at 100 mg/kg peroral dose; assay type: functional, organism-based; parameters: dose 100 mg/kg; method in brief: as §2
[20] = molecular target: T1, Glucocorticoid receptor (Rattus norvegicus); assay: In vivo glucocorticoid profile, depression of thymus weight in rat at 100 mg/kg peroral dose; assay type: functional, organism-based; parameters: dose 100 mg/kg; method in brief: as §2
[21] = molecular target: T1, Glucocorticoid receptor (Rattus norvegicus); assay: (§8) In vivo glucocorticoid profile, depression of adrenal weight in rat at 100 mg/kg peroral dose; assay type: functional, organism-based; parameters: dose 100 mg/kg; method in brief: as §2
[22] = molecular target: T1, Glucocorticoid receptor (Rattus norvegicus); assay: as §8; assay type: functional, organism-based; parameters: dose 100 mg/kg; method in brief: as §5; remark: listed apart in the source
[23] = molecular target: T1, Glucocorticoid receptor (Rattus norvegicus); assay: as §4; assay type: functional, organism-based; parameters: dose 25 mg/kg; method in brief: as §2; remark: listed apart in the source
[24] = molecular target: T1, Glucocorticoid receptor (Rattus norvegicus); assay: as §6; assay type: functional, organism-based; parameters: dose 25 mg/kg; method in brief: as §2; remark: listed apart in the source
[25] = molecular target: T1, Glucocorticoid receptor (Rattus norvegicus); assay: In vivo antiinflammatory activity in the rat, alpha-tocopherol filled pouch 48 mg/kg peroral dose; IA = inactive; assay type: functional, organism-based; parameters: dose 48 mg/kg

SMILES: C[C@]12Cc3cnn(-c4ccccc4)c3C=C1CC[C@@H]1OC3(CC=C12)C(=O)c1ccccc1C3=O
Weight gain [1]: -86
Weight gain [2]: -62
Change [3]: -50%
Change [4]: -62%
Change [5]: -51%
ED50 [6]: inactive
Change [7]: -38%

SMILES: CN1C(=O)N(C)C(=O)C2(CC=C3[C@H](CC[C@H]4Cc5c(cnn5-c5ccncc5)C[C@]34C)O2)C1=O
RBA [8]: 0%

SMILES: CN1C(=O)N(C)C(=O)C2(CC=C3[C@H](CCC4=Cc5c(cnn5-c5ccncc5)C[C@@]43C)O2)C1=O
RBA [8]: 0.72%

SMILES: C[C@]12Cc3cnn(-c4ccc(F)cc4)c3C=C1CC[C@@H]1OC3(CC=C12)C(=O)NC(=O)NC3=O
ED50 [9]: 4 mg/kg
Change [10]: 0%
Weight gain [11]: -180
Weight gain [12]: -140
Change [3]: -53%
Change [4]: -84%
Weight gain [13]: -65
Change [5]: -72%
Change [14]: 0%
Change [7]: -30%

SMILES: C[C@]12Cc3cnn(-c4ccc(F)cc4)c3C=C1CC[C@H]1C2=CCCC1c1ccccn1 (stereo not given in full)
Weight gain [19]: -88
Change [20]: -64%
Change [21]: -48%
ED50 [6]: inactive

SMILES: CC(=O)C1CC=C2[C@H](CCC3=Cc4c(cnn4-c4ccc(F)cc4)C[C@@]32C)C1C(C)=O (stereo not given in full)
Weight gain [12]: -80
Change [7]: -40%

SMILES: C[C@]12CCC(=O)C=C1CC[C@@H]1[C@@H]2[C@@H](O)C[C@@]2(C)[C@H]1CC[C@]2(O)C(=O)CO
ED50 [9]: 18 mg/kg

The remaining lines, values ahead:

Change [15]: 0%
Change [16]: 0%
ED50 [17]: inactive
Weight gain [18]: 0
SMILES: CCCN1C(=O)N(CCC)C(=O)C2(CC=C3[C@H](CCC4=Cc5c(cnn5-c5ccc(F)cc5)C[C@@]43C)O2)C1=O

Change [22]: -45%
Weight gain [1]: 0
Change [23]: 0%
ED50 [17]: inactive
Change [20]: -34%
Change [24]: -34%
SMILES: CCN1C(=O)N(CC)C(=O)C2(CC=C3[C@H](CCC4=Cc5c(cnn5-c5ccc(F)cc5)C[C@@]43C)O2)C1=O

Change [15]: -37%
Change [16]: -34%
Weight gain [18]: -58
ED50 [25]: inactive
SMILES: C=CCN1C(=O)N(CC=C)C(=O)C2(CC=C3[C@H](CCC4=Cc5c(cnn5-c5ccc(F)cc5)C[C@@]43C)O2)C1=O

— ChEMBL document CHEMBL1126871, “Non-steroidal glucocorticoid-like substances: receptor binding and in vivo activity” (J Med Chem, 1993)
